According to ChEMBL document CHEMBL4138224, “DNA intercalators based on (1,10-phenanthrolin-2-yl)isoxazolidin-5-yl core with better growth inhibition and selectivity than cisplatin upon head and neck squamous cells carcinoma” (Eur J Med Chem, 2018):
pIC50: −log10 of the molar value. The source made the active and inactive calls. The rule behind the calls is not given here.

Experiments:
[1] = Cytotoxicity against human HN6 cells assessed as decrease in cell viability after 24 hrs by MTT assay; assay type: functional, cell-based; conditions: HN-6, 24 h
How it was run: (§1)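 Cells seeded at 1×10^4 per well in complete medium with 10% FBS and antibiotics, 37 °C, 5% CO2. Washed with serum-free medium, then exposed to compounds for 24 h. MTT (5 mg/mL) added for a further 4 h, formazan dissolved in DMSO, absorbance read at 490 nm. Triplicates; IC50 obtained by non-linear regression of dose-response curves.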

[2] = tested on: HeLa; test: Cytotoxicity against human HeLa cells assessed as decrease in cell viability after 24 hrs by MTT assay; assay type: functional, cell-based; how it was run: as §1
[3] = tested on: Bacteria; test: Induction of bacterial pGEM-T easy DNA intercalation assessed as topoisomerase 1-mediated conversion of relaxed plasmid DNA to negatively supercoiled DNA at 10 nM after 30 mins by agarose-gel electrophoresis method
How it was run: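 Relaxed pGEM-T Easy plasmid was made by Topo I treatment of supercoiled plasmid. Stopped with SDS/proteinase K (30 min, 50 °C). Run on 1% agarose in TBE, ethidium bromide stain; relaxed-to-supercoiled conversion scored.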

[4] = tested on: 184B5; test: Cytotoxicity against human 184B5 cells assessed as decrease in cell viability after 24 hrs by MTT assay; assay type: cell-based; conditions: 184B5, 24 h; how it was run: as §1
[5] = species: Bos taurus; test: Induction of calf thymus B DNA intercalation assessed as drug binding constant at DNA melting temperature at 31 uM by UV-vis spectrophotometric method
How it was run: (§2)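 ct-DNA (31 μM in base pair) mixed with 31 μM compound, taken as saturating, in PBS. Absorbance at 260 nm monitored while heating 308 to 388 K at 1 K/min with a Peltier unit, giving melting curves. Binding constants estimated from the melting data.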

[6] = tested on: WSU-HN13; test: Cytotoxicity against human HN13 cells assessed as decrease in cell viability after 24 hrs by MTT assay; assay type: functional, cell-based; conditions: WSU-HN13, 24 h; how it was run: as §1
[7] = species: Bos taurus; test: Induction of calf thymus B DNA intercalation assessed as DNA melting temperature at 31 uM by UV-vis spectrophotometric method (reference value: 354K); how it was run: as §2
[8] = species: Bos taurus; test: Induction of calf thymus B DNA intercalation at 36 uM by CD spectra method
How it was run: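 CD titration at 25 °C in quartz cells: fixed ct-DNA (12.6 μM in base pair) with compound added from a 4.26 mM DMSO stock, final 0 to about 35 μM. Each spectrum is an average of 5 runs with 5 min equilibration before each scan, corrected for dilution, cell and solvent.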

[9] = tested on: WSU-HN13; test: Potency index, ratio of cisplatin IC50 to test compound IC50 for human HN13 cells; assay type: functional
[10] = Selectivity index, ratio of IC50 for human 184B5 cells to IC50 for human HN13 cells; assay type: toxicity; conditions: 184B5 cells versus HN13 cells, read-out: Ratio IC50
[11] = Potency index, ratio of cisplatin IC50 to test compound IC50 for human HN6 cells; assay type: functional
[12] = Selectivity index, ratio of IC50 for human 184B5 cells to IC50 for human HN6 cells; assay type: toxicity; conditions: 184B5 cells versus HN6 cells, read-out: Ratio IC50
[13] = Selectivity index, ratio of IC50 for human 184B5 cells to IC50 for human HeLa cells; assay type: toxicity; conditions: 184B5 cells versus HeLa cells, read-out: Ratio IC50

SMILES	pIC50 [1]	pIC50 [2]	Activity [3]	pIC50 [4]	K [5]	pIC50 [6]	Tm [7]	Activity [8]	Ratio IC50 [9]	selectivity ratio [10]	Ratio IC50 [11]	selectivity ratio [12]	selectivity ratio [13]
COc1ccccc1CN1O[C@@H](CO)C[C@@H]1c1ccc2ccc3cccnc3c2n1 (relative stereo)	4.61	4.40	Active	3.42	9.26 ×10³ /M	4.60	81.9 °C	Active					
COc1ccccc1CN1O[C@H](CO)C[C@@H]1c1ccc2ccc3cccnc3c2n1 (relative stereo)	5.20	4.88	Active	3.49	4.53 ×10⁴ /M	5.35	84.9 °C	Active	9.2	72	3.4	51.4	24.3
